In ChEMBL document CHEMBL4364274, “Synthesis and biological activity of glycyrrhetinic acid derivatives as antitumor agents” (Eur J Med Chem, 2019):
Blank lines part the entries; values can stand above or below the compound they belong to. Calls of active or inactive are those of the source. The calls are words filed in the database; no cut-off is given here.

How the values were obtained:
A549 [1] = test: Antiproliferative activity against human A549 cells incubated for 72 hrs by MTT assay; assay type: functional, cell-based; conditions: A549, 72 h
Summary of the method: (§1)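 Cells in exponential growth were plated at 3×10^3 cells/well and grown 24 h at 37 °C in 5% CO2. They were then exposed to a range of drug concentrations for 72 h. MTT (5 mg/mL solution) was added for 4 h, the medium was discarded, and formazan was dissolved in DMSO before reading A490. Drug-free wells served as blanks. % inhibition was calculated as 1 − (sample−blank)/(control−blank), and IC50 was taken as the concentration giving 50% inhibition.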

MCF7 = test: Antiproliferative activity against human MCF7 cells incubated for 72 hrs by MTT assay; assay type: functional, cell-based; conditions: MCF7, 72 h; summary of the method: as §1
HepG2 [2] = test: Antiproliferative activity against human HepG2 cells incubated for 72 hrs by MTT assay; assay type: functional, cell-based; conditions: HepG2, 72 h; summary of the method: as §1
HeLa = test: Antiproliferative activity against human HeLa cells incubated for 72 hrs by MTT assay; assay type: functional, cell-based; summary of the method: as §1
MDCK = test: Cytotoxicity against MDCK cells incubated for 72 hrs by MTT assay; assay type: cell-based; conditions: Canis lupus familiaris; summary of the method: as §1
HepG2 [3] = test: Ratio of IC50 for GA to IC50 for test compound for human HepG2 cells; assay type: functional
A549 [4] = test: Induction of morphological changes in human A549 cells assessed as appearance of apoptotic body formation at 1 to 5 uM incubated for 72 hrs by DAPI staining by inverted phase-contrast microscopic method; assay type: functional, cell-based
Summary of the method: (§2)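 Exponentially growing A549 cells were plated at 2.4×10^4 cells/well, grown 24 h at 37 °C in 5% CO2, then exposed to 1, 3 or 5 μM for 72 h beside untreated controls. Cells were washed twice in PBS, fixed in 4% paraformaldehyde for 10 min, and stained with DAPI (10 µg/mL) for 1 min in the dark. Nuclei were examined by inverted microscope at 200×.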

A549 [5] = test: Induction of morphological changes in human A549 cells assessed as condensation of chromatin at 1 to 5 uM incubated for 72 hrs by DAPI staining by inverted phase-contrast microscopic method; assay type: functional, cell-based; summary of the method: as §2
A549 [6] = test: Induction of morphological changes in human A549 cells assessed as formation of nuclear fragmentation at 1 to 5 uM incubated for 72 hrs by DAPI staining by inverted phase-contrast microscopic method; assay type: functional, cell-based; summary of the method: as §2
A549 [7] = test: Induction of apoptosis in human A549 cells assessed as live cell at 1 uM incubated for 72 hrs by annexin V-FITC and PI staining based flow cytometric analysis (reference value: 90%); assay type: functional
A549 [8] = test: Induction of apoptosis in human A549 cells assessed as early apoptotic cells at 1 uM incubated for 72 hrs by annexin V-FITC and PI staining based flow cytometric analysis (reference value: 3.0%); assay type: functional
A549 [9] = test: Induction of apoptosis in human A549 cells assessed as late apoptotic cells at 1 uM incubated for 72 hrs by annexin V-FITC and PI staining based flow cytometric analysis (reference value: 6.5%); assay type: functional
A549 [10] = test: Induction of apoptosis in human A549 cells assessed as necrotic cells at 1 uM incubated for 72 hrs by annexin V-FITC and PI staining based flow cytometric analysis (reference value: 0.5%); assay type: functional
A549 [11] = test: Induction of apoptosis in human A549 cells assessed as live cell at 3 uM incubated for 72 hrs by annexin V-FITC and PI staining based flow cytometric analysis (reference value: 90%); assay type: functional
A549 [12] = test: Induction of apoptosis in human A549 cells assessed as early apoptotic cells at 3 uM incubated for 72 hrs by annexin V-FITC and PI staining based flow cytometric analysis (reference value: 3.0%); assay type: functional
A549 [13] = test: Induction of apoptosis in human A549 cells assessed as late apoptotic cells at 3 uM incubated for 72 hrs by annexin V-FITC and PI staining based flow cytometric analysis (reference value: 6.5%); assay type: functional
A549 [14] = test: Induction of apoptosis in human A549 cells assessed as necrotic cells at 3 uM incubated for 72 hrs by annexin V-FITC and PI staining based flow cytometric analysis (reference value: 0.5%); assay type: functional
A549 [15] = test: Induction of apoptosis in human A549 cells assessed as live cell at 5 uM incubated for 72 hrs by annexin V-FITC and PI staining based flow cytometric analysis (reference value: 90%); assay type: functional
A549 [16] = test: Induction of apoptosis in human A549 cells assessed as early apoptotic cells at 5 uM incubated for 72 hrs by annexin V-FITC and PI staining based flow cytometric analysis (reference value: 3.0%); assay type: functional
A549 [17] = test: Induction of apoptosis in human A549 cells assessed as late apoptotic cells at 5 uM incubated for 72 hrs by annexin V-FITC and PI staining based flow cytometric analysis (reference value: 6.5%); assay type: functional
A549 [18] = test: Induction of apoptosis in human A549 cells assessed as necrotic cells at 5 uM incubated for 72 hrs by annexin V-FITC and PI staining based flow cytometric analysis (reference value: 0.5%); assay type: functional
A549 [19] = test: Induction of cell cycle arrest in human A549 cells assessed as accumulation at G1 phase at 1 uM incubated for 72 hrs by PI staining based flow cytometric analysis (reference value: 49.94%); assay type: functional
A549 [20] = test: Induction of cell cycle arrest in human A549 cells assessed as accumulation at S phase at 1 uM incubated for 72 hrs by PI staining based flow cytometric analysis (reference value: 31.41%); assay type: functional
A549 [21] = test: Induction of cell cycle arrest in human A549 cells assessed as accumulation at G2 phase at 1 uM incubated for 72 hrs by PI staining based flow cytometric analysis (reference value: 18.65%); assay type: functional
A549 [22] = test: Induction of cell cycle arrest in human A549 cells assessed as accumulation at G1 phase at 3 uM incubated for 72 hrs by PI staining based flow cytometric analysis (reference value: 49.94%); assay type: functional
A549 [23] = test: Induction of cell cycle arrest in human A549 cells assessed as accumulation at S phase at 3 uM incubated for 72 hrs by PI staining based flow cytometric analysis (reference value: 31.41%); assay type: functional
A549 [24] = test: Induction of cell cycle arrest in human A549 cells assessed as accumulation at G2 phase at 3 uM incubated for 72 hrs by PI staining based flow cytometric analysis (reference value: 18.65%); assay type: functional
A549 [25] = test: Induction of cell cycle arrest in human A549 cells assessed as accumulation at G1 phase at 5 uM incubated for 72 hrs by PI staining based flow cytometric analysis (reference value: 49.94%); assay type: functional
A549 [26] = test: Induction of cell cycle arrest in human A549 cells assessed as accumulation at S phase at 5 uM incubated for 72 hrs by PI staining based flow cytometric analysis (reference value: 31.41%); assay type: functional
A549 [27] = test: Induction of cell cycle arrest in human A549 cells assessed as accumulation at G2 phase at 5 uM incubated for 72 hrs by PI staining based flow cytometric analysis (reference value: 18.65%); assay type: functional
A549 [28] = test: Ratio of IC50 for GA to IC50 for test compound for human A549 cells; assay type: functional

SMILES: CC1(C)[C@@H](NC(=O)[C@@H]2CCCN2)CC[C@]2(C)[C@H]3C(=O)C=C4[C@@H]5C[C@@](C)(C(=O)OCc6ccccc6)CC[C@]5(C)CC[C@@]4(C)[C@]3(C)CC[C@@H]12
IC50 (A549 [1]): 3.26 µM
IC50 (MCF7): 7.62 µM
IC50 (HepG2 [2]): 2.14 µM
IC50 (HeLa): 2.21 µM
IC50 (MDCK): 2.53 µM
Ratio IC50 (HepG2 [3]): 16

SMILES: C[C@H](N)C(=O)N[C@H]1CC[C@]2(C)[C@H]3C(=O)C=C4[C@@H]5C[C@@](C)(C(=O)OCc6ccccc6)CC[C@]5(C)CC[C@@]4(C)[C@]3(C)CC[C@H]2C1(C)C
IC50 (A549 [1]): 2.11 µM
IC50 (MCF7): 2.14 µM
IC50 (HepG2 [2]): 2.44 µM
IC50 (HeLa): 2.39 µM
IC50 (MDCK): 4.65 µM
Activity (A549 [4]): Active
Activity (A549 [5]): Active
Activity (A549 [6]): Active
Activity (A549 [7]): 85%
Activity (A549 [8]): 5.9%
Activity (A549 [9]): 8.6%
Activity (A549 [10]): 0.4%
Activity (A549 [11]): 65.7%
Activity (A549 [12]): 26.5%
Activity (A549 [13]): 7.5%
Activity (A549 [14]): 0.3%
Activity (A549 [15]): 54%
Activity (A549 [16]): 44.8%
Activity (A549 [17]): 1.1%
Activity (A549 [18]): 0%
Activity (A549 [19]): 53.09%
Activity (A549 [20]): 31.05%
Activity (A549 [21]): 15.86%
Activity (A549 [22]): 56.45%
Activity (A549 [23]): 33.59%
Activity (A549 [24]): 9.96%
Activity (A549 [25]): 46.79%
Activity (A549 [26]): 53.21%
Activity (A549 [27]): 0%
Ratio IC50 (A549 [28]): 18

SMILES: CC[C@H](C)[C@H](N)C(=O)O[C@H]1CC[C@]2(C)[C@H]3C(=O)C=C4[C@@H]5C[C@@](C)(C(=O)OCc6ccccc6)CC[C@]5(C)CC[C@@]4(C)[C@]3(C)CC[C@H]2C1(C)C
IC50 (A549 [1]): 4.97 µM
IC50 (MCF7): 10 µM
IC50 (HepG2 [2]): 8.15 µM
IC50 (HeLa): 9.65 µM
IC50 (MDCK): 9.01 µM

Second part, led by results:

IC50 (A549 [1]): > 40 µM
IC50 (MCF7): > 40 µM
IC50 (HepG2 [2]): > 40 µM
IC50 (HeLa): > 40 µM
SMILES: CC(C)C[C@H](NC(=O)OC(C)(C)C)C(=O)O[C@H]1CC[C@]2(C)[C@H]3C(=O)C=C4[C@@H]5C[C@@](C)(C(=O)OCc6ccccc6)CC[C@]5(C)CC[C@@]4(C)[C@]3(C)CC[C@H]2C1(C)C
IC50 (MDCK): > 40 µM

IC50 (A549 [1]): 3.28 µM
IC50 (MCF7): 6.1 µM
IC50 (HepG2 [2]): 6.21 µM
IC50 (HeLa): 2.3 µM
SMILES: CC(C)C[C@H](N)C(=O)N[C@H]1CC[C@]2(C)[C@H]3C(=O)C=C4[C@@H]5C[C@@](C)(C(=O)OCc6ccccc6)CC[C@]5(C)CC[C@@]4(C)[C@]3(C)CC[C@H]2C1(C)C
IC50 (MDCK): 4.65 µM
